Data: ChEMBL document CHEMBL1155976, “Synthesis and preliminary pharmacological evaluation of imidazo[2,1-f]purine-2,4-dione derivatives” (Eur J Med Chem, 2009)
Activity calls are given as the source filed them. The calls are words filed in the database; no cut-off is given here.

Legend:
[1] = biological target: D(2) dopamine receptor (Rattus norvegicus, UniProt P61169); assay: Displacement of [3H]spiperone from dopamine D2 receptor in rat striatum membrane after 30 mins by liquid scintillation counting; format: cell membranes
D(2) dopamine receptor, sequence (P61169 whole entry): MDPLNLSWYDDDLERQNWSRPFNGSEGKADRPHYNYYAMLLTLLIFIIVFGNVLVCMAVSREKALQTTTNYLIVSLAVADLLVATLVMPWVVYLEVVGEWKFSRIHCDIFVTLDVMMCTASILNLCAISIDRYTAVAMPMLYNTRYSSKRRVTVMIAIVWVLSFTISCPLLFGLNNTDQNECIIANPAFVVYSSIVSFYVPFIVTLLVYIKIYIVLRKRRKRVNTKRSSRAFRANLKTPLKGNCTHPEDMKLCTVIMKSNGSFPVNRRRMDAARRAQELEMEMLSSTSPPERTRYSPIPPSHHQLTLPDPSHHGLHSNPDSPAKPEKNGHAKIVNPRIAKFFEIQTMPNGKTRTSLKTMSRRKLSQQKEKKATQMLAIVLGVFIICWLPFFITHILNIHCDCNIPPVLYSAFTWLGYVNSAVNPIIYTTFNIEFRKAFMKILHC
Summary of the method: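 Rat striatum homogenised in 50 mM potassium phosphate pH 7.4 and spun twice at 20000 × g. Membranes (3 mg wet weight) incubated with 1 nM [3H]-spiperone and test agent in 0.5 ml for 30 min at 37 °C. Nonspecific binding with (+)butaclamol. GF/B filtration, two washes with ice-cold buffer, scintillation counting; Ki from ≥3 experiments, 10 concentrations in triplicate.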

[2] = biological target: 5-hydroxytryptamine receptor 2A (Rattus norvegicus, UniProt P14842); assay: Displacement of [3H]ketanserin from 5HT2A receptor in rat cerebral cortex after 20 mins by liquid scintillation counting; format: tissue-based
5-hydroxytryptamine receptor 2A, sequence (P14842 whole entry): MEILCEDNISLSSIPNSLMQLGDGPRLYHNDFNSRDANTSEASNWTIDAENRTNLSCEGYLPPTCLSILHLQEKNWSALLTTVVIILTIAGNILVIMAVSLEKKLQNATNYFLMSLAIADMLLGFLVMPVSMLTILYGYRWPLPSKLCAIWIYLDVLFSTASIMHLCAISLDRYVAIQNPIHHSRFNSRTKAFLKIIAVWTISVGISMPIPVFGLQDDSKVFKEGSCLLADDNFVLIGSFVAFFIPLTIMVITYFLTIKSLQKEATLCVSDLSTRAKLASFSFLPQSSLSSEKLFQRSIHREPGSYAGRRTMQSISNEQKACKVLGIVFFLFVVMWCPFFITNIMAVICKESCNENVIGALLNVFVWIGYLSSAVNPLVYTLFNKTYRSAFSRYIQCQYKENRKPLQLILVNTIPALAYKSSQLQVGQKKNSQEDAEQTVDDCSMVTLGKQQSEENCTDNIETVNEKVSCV
Summary of the method: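 Rat cerebral cortex homogenised in 50 mM Tris-HCl pH 7.7, spun at 32000 × g, preincubated 10 min at 37 °C, resuspended in 50 volumes. Incubated with 0.6 nM [3H]-ketanserin and test agent (10^-10 to 10^-4 M) at 37 °C for 20 min; mianserin as displacer. GF/B filtration, scintillation counting; Ki from ≥3 experiments, 10 concentrations in triplicate.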

[3] = biological target: T1, 5-hydroxytryptamine receptor 1A (Rattus norvegicus, UniProt P19327); assay: Displacement of [3H]8-OH-DPAT from 5HT1A receptor in rat cerebral cortex after 15 mins by liquid scintillation counting; format: tissue-based
T1 sequence (P19327 whole entry): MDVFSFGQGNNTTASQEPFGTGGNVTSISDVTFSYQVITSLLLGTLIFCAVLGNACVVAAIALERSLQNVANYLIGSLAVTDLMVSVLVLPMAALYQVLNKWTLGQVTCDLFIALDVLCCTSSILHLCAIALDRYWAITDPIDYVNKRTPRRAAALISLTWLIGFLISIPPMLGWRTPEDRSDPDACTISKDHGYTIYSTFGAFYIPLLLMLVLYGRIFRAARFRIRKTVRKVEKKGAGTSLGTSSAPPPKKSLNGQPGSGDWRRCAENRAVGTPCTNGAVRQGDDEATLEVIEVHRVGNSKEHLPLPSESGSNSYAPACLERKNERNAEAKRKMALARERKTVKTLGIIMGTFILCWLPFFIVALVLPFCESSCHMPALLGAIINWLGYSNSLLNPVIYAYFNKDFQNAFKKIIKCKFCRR

[4] = test system: Mus musculus; assay: Agonist activity at 5HT1A receptor in ip dosed Swiss albino mouse assessed as decrease in rectal temperature; format: functional, organism-based
Summary of the method: (§1)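 Male Albino Swiss mice (24–28 g), free food and water, room at 20 ± 1 °C; test agent suspended in 1% aqueous Tween 80, given ip at 10 ml/kg. Rectal temperature read with a thermometer at 30, 60, 90 and 120 min after dosing. Result expressed as Δt from basal temperature taken at the start; six to ten animals per group, each used once.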

[5] = test system: Mus musculus; assay: Agonist activity at 5HT1A receptor in Swiss albino mouse assessed as decrease in rectal temperature at 10 mg/kg, ip after 60 mins; format: functional, organism-based; parameters: dose 10 mg/kg; summary of the method: as §1
[6] = test system: Mus musculus; assay: Agonist activity at 5HT1A receptor in Swiss albino mouse assessed as decrease in rectal temperature at 10 mg/kg, ip after 30 mins; format: functional, organism-based; parameters: dose 10 mg/kg; summary of the method: as §1
[7] = test system: Mus musculus; assay: Agonist activity at 5HT1A receptor in Swiss albino mouse assessed as decrease in rectal temperature at 5 mg/kg, ip after 30 mins; format: functional, organism-based; parameters: dose 5 mg/kg; summary of the method: as §1
[8] = test system: Mus musculus; assay: Agonist activity at 5HT1A receptor in Swiss albino mouse assessed as decrease in rectal temperature at 10 mg/kg, ip after 90 mins; format: functional, organism-based; parameters: dose 10 mg/kg; summary of the method: as §1
[9] = test system: Mus musculus; assay: Agonist activity at 5HT1A receptor in Swiss albino mouse assessed as decrease in rectal temperature at 5 mg/kg, ip after 120 mins; format: functional, organism-based; parameters: dose 5 mg/kg; summary of the method: as §1
[10] = test system: Mus musculus; assay: Agonist activity at 5HT1A receptor in Swiss albino mouse assessed as decrease in rectal temperature at 10 mg/kg, ip after 120 mins; format: functional, organism-based; parameters: dose 10 mg/kg; summary of the method: as §1
[11] = test system: Mus musculus; assay: Agonist activity at 5HT1A receptor in Swiss albino mouse assessed as decrease in rectal temperature at 10 mg/kg, ip after 30 mins in presence of WAY 100635 administered 15 mins before drug challenge; format: functional, organism-based; parameters: dose 10 mg/kg
Summary of the method: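 Male Albino Swiss mice (24–28 g). WAY 100635 (0.1 mg/kg, sc, in distilled water) given 15 min before test agent (ip, suspended in 1% Tween 80, 10 ml/kg). Rectal temperature recorded 30 and 60 min after test agent injection. Expressed as Δt versus basal temperature at the start of the experiment.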

[12] = test system: Mus musculus; assay: Anxiolytic activity in Swiss albino mouse assessed as number of punished crossings at 20 mg/kg, ip. administered 30 mins before test measured for 60s by four plate test; format: functional
Summary of the method: (§2)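 Male Albino Swiss mice. Box with four metal floor plates separated by 4 mm gaps; 120 V between adjacent plates for 0.5 s delivered on crossing. Mice explored 15 s before testing. Agent (ip, 1% Tween 80) given 30 min before the test. Punished crossings counted; n = 10 mice per group, mean ± SEM.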

[13] = test system: Mus musculus; assay: Anxiolytic activity in Swiss albino mouse assessed as number of punished crossings at 30 mg/kg, ip administered 30 mins before test measured for 60s by four plate test; format: functional; conditions: route intraperitoneal; summary of the method: as §2
[14] = test system: Mus musculus; assay: Antidepressant activity in Swiss albino mouse assessed as reduction of immobility time at 20 mg/kg, ip administered 30 mins before test by forced swimming test; format: functional; conditions: route intraperitoneal
Summary of the method: (§3)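 Male Albino Swiss mice (24–28 g); agent suspended in 1% aqueous Tween 80, ip 10 ml/kg, 30 min before the test. Total immobility time scored over the last 4 min of a 6-min swim session. n = 8–10 mice per group; mean ± SEM, compared with vehicle.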

[15] = test system: Mus musculus; assay: Antidepressant activity in Swiss albino mouse assessed as reduction of immobility time at 30 mg/kg, ip administered 30 mins before test by forced swimming test; format: functional; conditions: route intraperitoneal; summary of the method: as §3
[16] = test system: Mus musculus; assay: Agonist activity at 5HT1A receptor in Swiss albino mouse assessed as decrease in rectal temperature at 5 mg/kg, ip after 90 mins; format: functional, organism-based; parameters: dose 5 mg/kg; summary of the method: as §1
[17] = test system: Mus musculus; assay: Agonist activity at 5HT1A receptor in Swiss albino mouse assessed as decrease in rectal temperature at 5 mg/kg, ip after 60 mins; format: functional, organism-based; parameters: dose 5 mg/kg; summary of the method: as §1
[18] = test system: Rattus norvegicus; assay: Behavioral activity in Wistar rat assessed as reduction of 8-OH-DPAT-induced lower lip retraction at 10 to 20 mg/kg, ip administered 45 mins before 8-OH-DPAT challenge; format: functional, organism-based
[19] = test system: Mus musculus; assay: Anxiolytic activity in Swiss albino mouse assessed as number of punished crossings at 10 mg/kg, ip administered 30 mins before test measured for 60s by four plate test; format: functional; conditions: route intraperitoneal; summary of the method: as §2
[20] = test system: Mus musculus; assay: Antidepressant activity in Swiss albino mouse assessed as reduction of immobility time at 10 mg/kg, ip administered 30 mins before test by forced swimming test; format: functional; conditions: route intraperitoneal; summary of the method: as §3
[21] = test system: Mus musculus; assay: Sedative activity in Swiss albino mouse assessed as reduction on spontaneous locomotor activity at 20 mg/kg, ip administered 30 mins before test measured for 6 mins; format: ADME, organism-based; parameters: dose 20 mg/kg, route intraperitoneal; conditions: in vivo, 0.1 h
Summary of the method: (§4)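 Male Albino Swiss mice (24–28 g); agent ip in 1% Tween 80, 30 min before the test. Locomotor activity counted as number of crossings during 6-min and 30-min sessions. n = 8–10 mice per group; mean ± SEM versus vehicle.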

[22] = test system: Mus musculus; assay: Sedative activity in Swiss albino mouse assessed as reduction on spontaneous locomotor activity at 20 mg/kg, ip administered 30 mins before test measured for 30 mins; format: ADME, organism-based; parameters: dose 20 mg/kg, route intraperitoneal; conditions: in vivo, 0.5 h; summary of the method: as §4
[23] = test system: Mus musculus; assay: Sedative activity in Swiss albino mouse assessed as reduction on spontaneous locomotor activity at 30 mg/kg, ip administered 30 mins before test measured for 6 mins; format: ADME, organism-based; parameters: dose 30 mg/kg, route intraperitoneal; conditions: in vivo, 0.1 h; summary of the method: as §4
[24] = test system: Mus musculus; assay: Sedative activity in Swiss albino mouse assessed as reduction on spontaneous locomotor activity at 30 mg/kg, ip administered 30 mins before test measured for 30 mins; format: ADME, organism-based; parameters: dose 30 mg/kg, route intraperitoneal; conditions: in vivo, 0.5 h; summary of the method: as §4
[25] = species: Mus musculus; conditions: Swiss albino, 20 mg/kg
[26] = species: Mus musculus; conditions: Swiss albino, 20 mg/kg; remark: listed apart in the source
[27] = species: Mus musculus; conditions: Swiss albino, 20 mg/kg; remark: listed apart in the source
[28] = species: Mus musculus; conditions: Swiss albino, 20 mg/kg; remark: listed apart in the source
[29] = species: Mus musculus; conditions: Swiss albino, 20 mg/kg; remark: listed apart in the source
[30] = species: Mus musculus; conditions: Swiss albino, 20 mg/kg; remark: listed apart in the source
[31] = test system: Mus musculus; assay: Sedative activity in Swiss albino mouse assessed as reduction on spontaneous locomotor activity at 10 mg/kg, ip administered 30 mins before test measured for 6 mins; format: ADME, organism-based; parameters: dose 10 mg/kg, route intraperitoneal; conditions: in vivo, 0.1 h
[32] = test system: Mus musculus; assay: Sedative activity in Swiss albino mouse assessed as reduction on spontaneous locomotor activity at 10 mg/kg, ip administered 30 mins before test measured for 30 mins; format: ADME, organism-based; parameters: dose 10 mg/kg, route intraperitoneal; conditions: in vivo, 0.5 h

Row | Compound | Ki [1] | Ki [2] | Ki [3] | Activity [4] | deltaT [5] | deltaT [6] | deltaT [8] | Activity [12] | Activity [14] | Activity [15] | Activity [20] | Activity [21] | Activity [22] | Activity [23] | Activity [24] | other results
1 | Cn1c(=O)c2c(nc3n(CCCN4CCN(c5cccc(Cl)c5)CC4)ccn23)n(C)c1=O | > 1000 nM | 91.5 nM | > 1000 nM |  |  |  |  |  |  |  |  |  |  |  |  | 
2 | Cn1c(=O)c2c(nc3n(CCCN4CCN(c5ccccc5)CC4)ccn23)n(C)c1=O | > 1000 nM | > 1000 nM | 24.8 nM | Dose-dependent effect | -0.4 °C | -1.2 °C | -0.4 °C | 6.3 | 87.9 s | 88.9 s | 147.5 s | 146.4 | 255.6 | 139.2 | 221 | deltaT [16]: -0.2 °C; deltaT [17]: -0.4 °C; deltaT [7]: -0.6 °C; deltaT [9]: 0 °C; deltaT [11]: -0.3 °C; Activity [18]: Active; Activity [19]: 4.7
3 | Cn1c(=O)c2c(nc3nc(NCCCN4CCN(c5ccccc5)CC4)c(Br)cn32)n(C)c1=O |  | 297 nM |  |  |  |  |  |  |  |  |  |  |  |  |  | 
4 | CN(C)CCCN1c2ccccc2CCc2ccccc21 [IMIPRAMINE] |  |  |  |  |  |  |  |  | 107.8 s | 76.4 s | 149.1 s | 314.9 | 625.3 | 300.9 | 602.3 | Activity [31]: 338; Activity [32]: 876.8
5 | Cn1c(=O)c2c(nc3n2CC(C(=O)NCCN2CCN(c4cccc(Cl)c4)CC2)N3)n(C)c1=O (stereo unspecified) |  |  | > 1000 nM |  |  |  |  |  |  |  |  |  |  |  |  | 

Second part, led by results:

Row | Ki [1] | Ki [2] | Ki [3] | Activity [4] | Compound | deltaT [5] | deltaT [6] | deltaT [8] | Activity [12] | Activity [14] | Activity [15] | Activity [20] | Activity [21] | Activity [22] | Activity [23] | Activity [24] | other results
6 | > 1000 nM | > 1000 nM | 76.4 nM |  | Cc1cn2c3c(=O)n(C)c(=O)n(C)c3nc2n1CCCN1CCN(c2ccccc2)CC1 |  |  |  |  |  |  |  |  |  |  |  | 
7 | 143 nM | > 1000 nM | 5.6 nM | Dose-dependent effect | COc1ccccc1N1CCN(CCCn2c(-c3ccccc3)cn3c4c(=O)n(C)c(=O)n(C)c4nc23)CC1 | -0.6 °C | -2 °C | -0.6 °C | 3.5 | 169.3 s | 172 s |  |  |  |  |  | deltaT [7]: -0.7 °C; deltaT [9]: 0 °C; deltaT [10]: -0.5 °C; deltaT [11]: -0.9 °C; Activity [13]: 3.2
8 | 839 nM | > 1000 nM | 25.4 nM | Dose-dependent effect | COc1ccccc1N1CCN(CCCn2ccn3c4c(=O)n(C)c(=O)n(C)c4nc23)CC1 | -0.6 °C | -0.7 °C | -0.3 °C | 2.5 | 104.8 s | 101.3 s | 134.2 s | 353.4 | 925.8 | 198 | 567.6 | Activity [13]: 2.5; deltaT [25]: -1.3 °C; deltaT [26]: -1.8 °C; deltaT [27]: -1 °C; deltaT [28]: -1.1 °C; deltaT [29]: -0.9 °C; deltaT [30]: -0.5 °C
